Data from ChEMBL document CHEMBL1811814, “Synthesis and evaluation of indole, pyrazole, chromone and pyrimidine based conjugates for tumor growth inhibitory activities--development of highly efficacious cytotoxic agents” (Eur J Med Chem, 2010).

Assays:
Type in all cases: functional
SF-295 = assay: Growth inhibition of human SF295 cells
ACHN = assay: Growth inhibition of human ACHN cells assessed tumor cell growth at 10^-5 M; parameters: scale not given: the % may be the effect or the level left
Summary of the method: (§1)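 NCI 60-human-tumor-cell-line panel screen. Each compound was tested at a single concentration of 10^-5 M, and percent growth of tumor cells was recorded for each cell line. Growth inhibition was expressed from these percent-growth values.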

Malme-3M [1] = assay: Growth inhibition of human MALME-3M cells assessed tumor cell growth at 10^-5 M; parameters: scale not given: the % may be the effect or the level left; summary of the method: as §1
SF-268 = assay: Growth inhibition of human SF268 cells assessed tumor cell growth at 10^-5 M; parameters: scale not given: the % may be the effect or the level left; summary of the method: as §1
M14 = assay: Growth inhibition of human M14 cells assessed tumor cell growth at 10^-5 M; parameters: scale not given: the % may be the effect or the level left; summary of the method: as §1
[2] = Growth inhibition of human […] cells assessed tumor cell growth at 10^-5 M; parameters: scale not given: the % may be the effect or the level left; summary of the method: as §1
SK-OV-3 = assay: Growth inhibition of human SKOV3 cells assessed tumor cell growth at 10^-5 M; parameters: scale not given: the % may be the effect or the level left; summary of the method: as §1
A549 = assay: Growth inhibition of human A549 cells assessed tumor cell growth at 10^-5 M; parameters: scale not given: the % may be the effect or the level left; summary of the method: as §1
SNB-19 [3] = assay: Growth inhibition of human SNB19 cells assessed tumor cell growth at 10^-5 M; parameters: scale not given: the % may be the effect or the level left
Summary of the method: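 Single-dose screen at 10^-5 M across the 60 human tumor cell line panel, run to NCI standards. The value is the percent growth of each cell line in the presence of compound. Compounds active at this dose moved on to five-concentration testing (10^-4 to 10^-8 M).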

MCF7 = assay: Growth inhibition of human MCF7 cells assessed tumor cell growth at 10^-5 M; parameters: scale not given: the % may be the effect or the level left; summary of the method: as §1
SNB-19 [4] = assay: Growth inhibition of human SNB19 cells
SN12C = assay: Growth inhibition of human SN12C cells
COLO 205 = assay: Growth inhibition of human COLO205 cells assessed tumor cell growth at 10^-5 M; parameters: scale not given: the % may be the effect or the level left; summary of the method: as §1
IGROV-1 = assay: Growth inhibition of human IGROV1 cells
Summary of the method: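 Follow-up panel testing at five concentrations (10^-4, 10^-5, 10^-6, 10^-7 and 10^-8 M) across the 60 human tumor cell lines. GI50 was obtained for each line from the concentration-response data, with the panel average GI50 also reported.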

NCI-H522 [5] = assay: Growth inhibition of human NCI-H522 cells
Malme-3M [6] = assay: Growth inhibition of human MALME-3M cells
RXF 393 = assay: Growth inhibition of human RXF393 cells assessed tumor cell growth at 10^-5 M; parameters: scale not given: the % may be the effect or the level left; summary of the method: as §1
SNB-75 = assay: Growth inhibition of human SNB75 cells
KM12 = assay: Growth inhibition of human KM12 cells
HOP-62 = assay: Growth inhibition of human HOP62 cells
[7] = Growth inhibition of human Hs 578T cells
NCI-H23 = assay: Growth inhibition of human NCI-H23 cells
MDA-MB-231 = assay: Growth inhibition of human MDA-MB-231 cells assessed tumor cell growth at 10^-5 M; parameters: scale not given: the % may be the effect or the level left; summary of the method: as §1
NCI-H522 [8] = assay: Growth inhibition of human NCI-H522 cells assessed tumor cell growth at 10^-5 M; parameters: scale not given: the % may be the effect or the level left; summary of the method: as §1
HT-29 = assay: Growth inhibition of human HT-29 cells assessed tumor cell growth at 10^-5 M; parameters: scale not given: the % may be the effect or the level left; summary of the method: as §1
T47D = assay: Growth inhibition of human T47D cells
[9] = read-out: LC50 (the source's name)

O=C1/C(=C\c2ccccn2)c2ccccc2N1c1c(Cl)cccc1Cl
GI50 (SF-295): 1.7 µM
CC50 (SF-295; [9]): 13.8 µM
Activity (ACHN): 19.58%
Activity (Malme-3M [1]): 67.26%
Activity (SF-268): 7.81%
Activity (M14): -43.6%
Activity [2]: -12.52%
Activity (SK-OV-3): 39.19%
Activity (A549): 50.33%
Activity (SNB-19 [3]): 34.85%
Activity (MCF7): -10.81%
GI50 (SNB-19 [4]): 2.2 µM
CC50 (SNB-19 [4]; [9]): 32.3 µM
GI50 (SN12C): 2.2 µM
CC50 (SN12C; [9]): 58.8 µM
Activity (COLO 205): -1.34%
GI50 (IGROV-1): 1.7 µM
GI50 (NCI-H522 [5]): 1.6 µM
LC50 (concentration killing 50% of cells) (NCI-H522 [5]): 7.5 µM
GI50 (Malme-3M [6]): 1.9 µM
CC50 (Malme-3M [6]; [9]): 16.9 µM
Activity (RXF 393): -35.21%
GI50 (SNB-75): 1.4 µM
CC50 (SNB-75; [9]): 32.3 µM
GI50 (KM12): 1.8 µM
CC50 (KM12; [9]): 6.3 µM
GI50 (HOP-62): 2.3 µM
CC50 (HOP-62; [9]): 89.1 µM
GI50 [7]: 5.6 µM
CC50 [7, 9]: > 100 µM
GI50 (NCI-H23): 3.5 µM
LC50 (concentration killing 50% of cells) (NCI-H23): > 100 µM
Activity (MDA-MB-231): 15.7%
Activity (NCI-H522 [8]): 36.79%
Activity (HT-29): 10.75%
GI50 (T47D): 2.3 µM
